From ChEMBL document CHEMBL1132421, “N-[2,2-dimethyl-3-(N-(4-cyanobenzoyl)amino)nonanoyl]-L-phenylalanine ethyl ester as a stable ester-type inhibitor of chymotrypsin-like serine proteases: structural requirements for potent inhibition of alpha-chymotrypsin” (J Med Chem, 1999)

Assays:
chymotrypsin = experiment: Percentage of intact compound after chymotrypsin cleavage at 37 degree C for 120 min; assay type: ADME; conditions: read-out: Stability
How it was run: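 Inhibitor (5 mM stock, diluted 1:100 by volume) incubated with bovine α-chymotrypsin (625 ng/mL solution) for 120 min at 37 °C. Intact compound and cleaved free acid quantified by reverse-phase HPLC (50–75% acetonitrile in 0.1% TFA over 25 min). Result given as percent intact compound relative to the initial amount.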

Serine protease 1 = target: T1, Serine protease 1 (Bos taurus, UniProt P00760); experiment: Compound was tested by chromogenic assay for the inhibition of serine proteases like Bovine trypsin
T1 sequence (P00760 whole entry): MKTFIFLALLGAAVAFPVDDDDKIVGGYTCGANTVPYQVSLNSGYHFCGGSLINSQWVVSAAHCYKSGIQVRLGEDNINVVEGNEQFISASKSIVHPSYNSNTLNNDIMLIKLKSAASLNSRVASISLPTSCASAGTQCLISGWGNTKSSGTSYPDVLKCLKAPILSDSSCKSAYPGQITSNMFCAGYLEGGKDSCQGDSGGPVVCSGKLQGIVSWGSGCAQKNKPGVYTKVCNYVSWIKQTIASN
How it was run: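 Trypsin (1 U/mL; named porcine pancreatic in the methods, bovine in the table footnote) with Bz-L-Arg-pNA (1 mM) in 50 mM HEPES pH 7.4 containing 0.1 mM NaCl, with varied inhibitor concentrations. Incubated 120 min at 37 °C, then A405 read. IC50 from dose-inhibition curves, with leupeptin as control.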

Chymotrypsinogen A [1] = target: T2, Chymotrypsinogen A (Bos taurus, UniProt P00766); experiment: In vitro inhibition of bovine alpha chymotrypsin.
How it was run: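 Bovine pancreatic α-chymotrypsin (type I-S, 47 ng/mL) with N-succinyl-Ala-Ala-Pro-Phe-pNA (1.5 mM) in 50 mM HEPES pH 7.4 containing 0.1 mM NaCl, across a range of inhibitor concentrations. Incubated 120 min at 37 °C, then A405 read. IC50 taken from dose-inhibition curves, in triplicate. Chymostatin served as control.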

Chymase = target: T3, Chymase (Homo sapiens, UniProt P23946); experiment: Compound was tested by chromogenic assay for the inhibition of human Serine protease chymase
T3 sequence (P23946 whole entry): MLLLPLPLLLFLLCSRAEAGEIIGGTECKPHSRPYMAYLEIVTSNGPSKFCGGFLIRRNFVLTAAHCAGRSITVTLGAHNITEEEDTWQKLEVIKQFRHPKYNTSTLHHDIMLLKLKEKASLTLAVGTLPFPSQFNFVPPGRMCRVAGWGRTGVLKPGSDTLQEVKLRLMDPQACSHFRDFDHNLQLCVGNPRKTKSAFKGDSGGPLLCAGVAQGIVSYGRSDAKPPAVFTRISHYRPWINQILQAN

[2] = target: Chymotrypsin-like elastase family member 1 (Sus scrofa, UniProt P00772); experiment: Compound was tested by chromogenic assay for the inhibition of serine proteases like Porcine Elastase
Sequence of Chymotrypsin-like elastase family member 1 (P00772 whole entry): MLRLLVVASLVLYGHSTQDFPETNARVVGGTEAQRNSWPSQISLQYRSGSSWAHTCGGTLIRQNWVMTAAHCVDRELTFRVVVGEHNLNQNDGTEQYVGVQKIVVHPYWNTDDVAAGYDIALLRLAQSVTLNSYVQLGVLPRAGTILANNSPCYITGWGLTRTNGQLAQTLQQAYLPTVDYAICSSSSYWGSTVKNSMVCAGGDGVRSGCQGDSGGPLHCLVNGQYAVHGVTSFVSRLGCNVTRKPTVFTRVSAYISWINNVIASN
How it was run: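 Purified porcine pancreatic elastase (type III) with chromogenic substrate N-succinyl-Ala-Ala-Ala-pNA in 50 mM HEPES, pH 7.4, with NaCl. Enzyme and substrate were mixed with a range of inhibitor concentrations and held at 37 °C for 120 min. Activity was read as absorbance at 405 nm. IC50 was taken from dose-inhibition curves, with elastatinal as the reference inhibitor.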

Cathepsin G = target: T4, Cathepsin G (Homo sapiens, UniProt P08311); experiment: Compound was tested by chromogenic assay for the inhibition of serine proteases like Human cathepsin G
T4 sequence (P08311 whole entry): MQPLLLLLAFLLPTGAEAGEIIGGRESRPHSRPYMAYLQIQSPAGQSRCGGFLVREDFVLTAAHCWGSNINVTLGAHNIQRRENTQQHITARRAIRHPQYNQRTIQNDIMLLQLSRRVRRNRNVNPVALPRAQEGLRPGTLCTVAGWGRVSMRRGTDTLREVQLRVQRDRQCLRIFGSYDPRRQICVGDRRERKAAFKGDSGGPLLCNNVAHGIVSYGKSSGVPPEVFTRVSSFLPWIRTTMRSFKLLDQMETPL

Chymotrypsinogen A [3] = target: T2, Chymotrypsinogen A; experiment: Compound was evaluated for inactivation of bovine alpha-Chymotrypsin Kinetic constant(Ki)

Row | remaining at 2 h (chymotrypsin) [%] | IC50 (Serine protease 1) [µM] | IC50 (Chymotrypsinogen A [1]) [nM] | SMILES | IC50 [2] [nM] | further results
1 | 3 |  |  | CCCCCC(NC(=O)c1ccc(C#N)cc1)C(C)(C)C(=O)N[C@@H](Cc1ccccc1)C(=O)OCC (stereo not given in full) |  | 
2 | 6 |  |  | CCCCCCC(NC(=O)c1ccc(C#N)cc1F)C(C)(C)C(=O)N[C@@H](Cc1ccccc1)C(=O)OCC (stereo not given in full) |  | 
3 |  | 0.3 | 2.1 | CC(C)(C(=O)OC(=O)C(C)(C)C(CCc1ccccc1)NC(=O)c1ccc(C#N)cc1)C(CCc1ccccc1)NC(=O)c1ccc(C#N)cc1 (stereo not given) |  | 
4 |  | 6.3 | 1000 | CCCCCCC(NC(=O)OC(C)(C)C)C(C)(C)C(=O)N[C@@H](Cc1ccccc1)C(=O)OCC (stereo not given in full) |  | 
5 | 91 |  | 3400 | CCOC(=O)[C@H](Cc1ccccc1)NC(=O)C(C)(C)C(CC)NC(=O)c1ccc(C#N)cc1 (stereo not given in full) |  | 
6 | 11 |  |  | CCCC(NC(=O)c1ccc(C#N)cc1)C(C)(C)C(=O)N[C@@H](Cc1ccccc1)C(=O)OCC (stereo not given in full) |  | 
7 | 41 |  |  | CCOC(=O)[C@H](Cc1ccccc1)NC(=O)C(C)(C)C(CC(C)C)NC(=O)c1ccc(C#N)cc1 (stereo not given in full) |  | 
8 | < 1 |  |  | CCCCCCCC(NC(=O)c1ccc(C#N)cc1)C(C)(C)C(=O)N[C@@H](Cc1ccccc1)C(=O)OCC (stereo not given in full) |  | 
9 | 16 |  |  | CCCCCCCCCCC(NC(=O)c1ccc(C#N)cc1)C(C)(C)C(=O)N[C@@H](Cc1ccccc1)C(=O)OCC (stereo not given in full) |  | 
10 |  | 220 | 4200 | CCCCCCCCCCCCC(NC(=O)c1ccc(C#N)cc1)C(C)(C)C(=O)N[C@@H](Cc1ccccc1)C(=O)OCC (stereo not given in full) |  | 
11 |  |  | 73000 | CCCCCCC(NC(=O)c1ccc(C#N)cc1)C(C)(C)C(=O)N[C@@H](Cc1ccccc1)C(=O)OC(C)(C)C (stereo not given in full) |  | 
12 | 90 | 60 | 2200 | CCOC(=O)[C@H](Cc1ccccc1)NC(=O)C(C)(C)C(NC(=O)c1ccc(C#N)cc1)C(C)C (stereo not given in full) |  | 
13 |  |  | 230000 | CCCCCCC(NC(=O)c1ccc(C#N)cc1)C(C)(C)C(=O)N[C@@H](Cc1ccccc1)C(=O)OCc1ccccc1 (stereo not given in full) |  | 
14 |  |  | 12000 | CCCCCCC(NC(=O)c1ccco1)C(C)(C)C(=O)N[C@@H](Cc1ccccc1)C(=O)OCC (stereo not given in full) |  | 
15 | < 1 | 560 | 17000 | CCCCCCC(NC(=O)c1ccccc1)C(C)(C)C(=O)N[C@@H](Cc1ccccc1)C(=O)OCC (stereo not given in full) |  | 
16 |  |  | 250 | CCOC(=O)[C@H](Cc1ccccc1)NC(=O)C(C)(C)C(CCc1ccccc1)NC(=O)c1ccc(C#N)cc1 (stereo not given in full) |  | 
17 |  | 0.54 | 2.6 | CCCCCCC(NC(=O)c1ccc(C#N)cc1)C(C)(C)C(=O)N[C@@H](Cc1ccccc1)C(=O)OCC (stereo in doubt; 3) | 7 | Ki (Chymotrypsinogen A [3]): 4.5 nM
18 |  |  | 1.6 | CCCCCCC(NC(=O)c1ccc(C#N)cc1)C(C)(C)C(=O)N[C@@H](Cc1ccccc1)C(=O)OCC (stereo in doubt; 3-F) | 8.6 | 
19 |  |  | 5.1 | CCCCCCC(NC(=O)c1ccc(C#N)cc1)C(C)(C)C(=O)N[C@@H](Cc1ccccc1)C(=O)OCC (stereo in doubt; 3-R) | 14 | 

Row | SMILES | remaining at 2 h (chymotrypsin) [%] | IC50 (Serine protease 1) [µM] | IC50 (Chymotrypsinogen A [1]) [nM] | IC50 [2] [nM] | further results
20 | CCCCC(NC(=O)c1ccc(C#N)cc1)C(C)(C)C(=O)N[C@@H](Cc1ccccc1)C(=O)OCC (stereo not given in full) |  |  | 27000 | 710000 | IC50 (Chymase): 510 µM
21 | CCCCCCC(NC(=O)c1ccc(C#N)cc1)C(C)(C)C(=O)N[C@@H](Cc1ccccc1)C(=O)OC (stereo not given in full) | 98 |  | 1100 | 4200 | IC50 (Cathepsin G): 1.5 µM; Ki (Chymotrypsinogen A [3]): 12000 nM
22 | CCCCCCC(NC(=O)c1ccc(C#N)cc1)C(C)(C)C(=O)N[C@@H](Cc1ccccc1)C(=O)OC(C)C (stereo not given in full) | 98 | 6.7 | 86 | 200 | IC50 (Chymase): 0.15 µM; Ki (Chymotrypsinogen A [3]): 70 nM
23 | CCCCCCCCC(NC(=O)c1ccc(C#N)cc1)C(C)(C)C(=O)N[C@@H](Cc1ccccc1)C(=O)OCC (stereo not given in full) | 61 |  | 8600 | 2700 | IC50 (Cathepsin G): 6.6 µM
24 | CCCCCCC(NC(=O)c1ccc(C#N)cc1)C(C)(C)C(=O)N[C@@H](Cc1ccccc1)C(=O)OCCC (stereo not given in full) | 97 | 17 | 230 | 270 | Ki (Chymotrypsinogen A [3]): 340 nM
